How the values were obtained:
[1] = molecular target: T1, Beta-lactamase (Enterobacter cloacae, UniProt P05364); assay: The concentration of compound to inhibit beta-lactamase was measured on Enterobacter cloacae SC 12368; assay type: functional
[2] = molecular target: T2, Beta-lactamase TEM (Escherichia coli, UniProt P62593); assay: (§1) The concentration of compound to inhibit beta-lactamase was measured on Escherichia coli WC3310; assay type: functional
In short: (§2)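 TEM-2 β-lactamase partially purified from E. coli W3310 (freeze-thaw lysis, DNase, Sephadex G-75 gel filtration). Enzyme preincubated with varied inhibitor in 50 mM phosphate buffer pH 7.2 at 25 °C for 10 min. Aliquot then diluted into nitrocefin (the more concentrated standard solution), and hydrolysis rate read at 482 nm.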

[3] = molecular target: T1, Beta-lactamase; assay: The concentration of compound to inhibit beta-lactamase was measured on Enterobacter cloacae P99; assay type: functional
[4] = molecular target: T2, Beta-lactamase TEM; assay: as §1; assay type: functional; remark: listed apart in the source
In short: (§3)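 TEM-2 β-lactamase partially purified from E. coli W3310 (freeze-thaw lysis, DNase, Sephadex G-75 gel filtration). Enzyme preincubated with varied inhibitor in 50 mM phosphate buffer pH 7.2 at 25 °C for 10 min.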

[5] = The pseudo second order rate constant of inhibition (k3'') was measured by using Kitz and Wilson method; assay type: ADME
In short: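 Kitz–Wilson analysis with E. cloacae P99 β-lactamase in 50 mM phosphate pH 7.2 at 25 °C. Enzyme incubated with five inhibitor concentrations (assay 2.8 × 10⁻⁸ to 1.4 × 10⁻⁷ M; enzyme 2.56 nM final). Aliquots taken at 30 s intervals over 5 min, diluted into nitrocefin (0.19 mM), absorbance at 482 nm read for 10 s. Reciprocal rate constants plotted against reciprocal inhibitor concentration.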

[6] = molecular target: T1, Beta-lactamase; assay: The concentration of compound to inhibit Beta-lactamase was measured on Enterobacter cloacae SC 12368; assay type: functional
[7] = molecular target: T2, Beta-lactamase TEM; assay: (§4) The concentration of compound to inhibit Beta-lactamase was measured on Escherichia coli WC3310; assay type: functional; in short: as §2
[8] = molecular target: T1, Beta-lactamase; assay: The concentration of compound to inhibit Beta-lactamase was measured on Enterobacter cloacae P99; assay type: functional
[9] = molecular target: T2, Beta-lactamase TEM; assay: as §4; assay type: functional; in short: as §3; remark: listed apart in the source

T1 sequence (P05364 whole entry): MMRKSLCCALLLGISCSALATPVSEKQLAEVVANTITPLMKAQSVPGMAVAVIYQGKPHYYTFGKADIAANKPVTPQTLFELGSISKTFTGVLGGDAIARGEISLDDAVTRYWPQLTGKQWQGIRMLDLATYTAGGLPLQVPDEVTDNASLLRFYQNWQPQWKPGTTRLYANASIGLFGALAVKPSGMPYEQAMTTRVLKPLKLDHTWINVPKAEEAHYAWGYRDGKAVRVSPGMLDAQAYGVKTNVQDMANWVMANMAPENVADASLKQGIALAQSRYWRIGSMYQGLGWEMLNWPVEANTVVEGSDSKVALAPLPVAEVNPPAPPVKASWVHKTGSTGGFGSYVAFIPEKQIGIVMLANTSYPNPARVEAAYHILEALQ
T2 sequence (P62593 whole entry): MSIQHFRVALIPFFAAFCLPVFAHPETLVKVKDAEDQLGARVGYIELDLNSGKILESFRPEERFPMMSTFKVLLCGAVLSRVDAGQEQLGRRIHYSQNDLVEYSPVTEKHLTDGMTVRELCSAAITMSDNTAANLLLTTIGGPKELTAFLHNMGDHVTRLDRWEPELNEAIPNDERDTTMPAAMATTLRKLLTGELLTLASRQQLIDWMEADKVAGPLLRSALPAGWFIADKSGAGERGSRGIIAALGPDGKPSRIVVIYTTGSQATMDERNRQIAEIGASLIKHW

Row | Compound | IC50 [1] | IC50 [3] | IC50 [4] | IC50 [6] | IC50 [7] | IC50 [8] | other results
1 | CC(=O)OCC1=C(C(=O)O)N2C(=O)/C(=C/C(C)(C)C)[C@H]2SC1 | > 20 µM | > 20 µM |  |  |  |  | IC50 [2]: > 20 µM
2 | CC(=O)OCC1=C(C(=O)O)N2C(=O)/C(=C/c3ccccc3)[C@H]2S(=O)(=O)C1 | 6.8 µM | 6.25 µM | > 20 µM |  |  |  | 
3 | CC(=O)OCC1=C(C(=O)O)N2C(=O)/C(=C/CO)[C@H]2S(=O)(=O)C1 | > 20 µM | > 20 µM |  |  |  |  | IC50 [2]: > 20 µM
4 | CC(=O)OCC1=C(C(=O)O)N2C(=O)/C(=C/C(C)(C)C)[C@H]2S(=O)(=O)C1 | > 20 µM | > 20 µM |  |  |  |  | IC50 [2]: > 20 µM
5 | O=C([O-])[C@H]1/C(=C/CO)O[C@@H]2CC(=O)N21.[Na+] [CLAVULANIC ACID (SODIUM)] |  |  |  |  |  |  | k3' [5]: 799 L (M min)-1
6 | CC(=O)OCC1=C(C(=O)O)N2C(=O)/C(=C/C=O)[C@H]2SC1 |  |  |  | 16.5 µM | > 20 µM | 8.2 µM | 
7 | CC(=O)OCC1=C(C(=O)[O-])N2C(=O)/C(=C/c3ccccn3)[C@H]2S(=O)(=O)C1.[Na+] | 0.025 µM | 0.025 µM | 0.8 µM |  |  |  | k3' [5]: 5.3e+06 L (M min)-1
8 | C[C@]1(Cn2ccnn2)[C@H](C(=O)[O-])N2C(=O)C[C@H]2S1(=O)=O.[Na+] [TAZOBACTAM SODIUM] |  |  |  |  |  |  | k3' [5]: 74000 L (M min)-1
9 | CON(C)C(=O)/C=C1/C(=O)N2C(C(=O)O)=C(COC(C)=O)CS[C@H]12 | > 20 µM | > 20 µM | > 20 µM |  |  |  | 
10 | CC(=O)OCC1=C(C(=O)O)N2C(=O)/C(=C/c3ccccn3)[C@H]2SC1 |  |  |  | > 20 µM | > 2 µM | > 20 µM | 
11 | CC(=O)OCC1=C(C(=O)O)N2C(=O)/C(=C\Br)[C@H]2SC1 |  |  |  | > 20 µM |  | > 20 µM | IC50 [9]: > 20 µM
12 | CC(=O)OCC1=C(C(=O)O)N2C(=O)C(=C(Cl)Cl)[C@H]2S(=O)(=O)C1 | > 20 µM | > 20 µM | 8.3 µM |  |  |  | 
13 | CC(=O)OCC1=C(C(=O)O)N2C(=O)/C(=C\Br)[C@H]2S(=O)(=O)C1 | > 20 µM | > 20 µM |  |  |  |  | IC50 [2]: > 20 µM
14 | CC(=O)OCC1=C(C(=O)[O-])N2C(=O)C(=C=CC(C)(C)C)[C@H]2S(=O)(=O)C1.[Na+] |  |  |  | 0.26 µM | > 20 µM | 0.13 µM | k3' [5]: 1.7e+06 L (M min)-1
15 | CC(=O)OCC1=C(C(=O)O)N2C(=O)/C(=C\c3ccccc3)[C@H]2S(=O)(=O)C1 | > 20 µM | > 20 µM | > 20 µM |  |  |  | 
16 | CC(=O)OCC1=C(C(=O)O)N2C(=O)C(=C(Br)Br)[C@H]2SC1 |  |  |  | > 20 µM | > 20 µM | > 20 µM | 
17 | CC(=O)OCC1=C(C(=O)O)N2C(=O)/C(=C/C(=O)OC(C)(C)C)[C@H]2S(=O)(=O)C1 | 5.9 µM | 7.8 µM | 0.005 µM |  |  |  | 
18 | CC(=O)OCC1=C(C(=O)O)N2C(=O)/C(=C/C(=O)OC(C)(C)C)[C@H]2SC1 |  |  |  | > 20 µM | > 20 µM | 2.5 µM | 
19 | CC(=O)OCC1=C(C(=O)O)N2C(=O)C(=C(Br)Br)[C@H]2S(=O)(=O)C1 | > 20 µM | > 20 µM | > 20 µM |  |  |  | 
20 | CC(=O)OCC1=C(C(=O)O)N2C(=O)C(=C(Cl)Cl)[C@H]2SC1 |  |  |  | > 20 µM | > 20 µM | > 20 µM | 
21 | CC(=O)/C=C1/C(=O)N2C(C(=O)O)=C(COC(C)=O)CS[C@H]12 |  |  |  | > 20 µM | > 20 µM | > 20 µM | 
22 | CC(=O)OCC1=C(C(=O)O)N2C(=O)/C(=C/c3ccccc3)[C@H]2SC1 |  |  |  | > 20 µM | > 20 µM | > 20 µM | 

From ChEMBL document CHEMBL1128595, “Synthesis and biological activity of 7-alkylidenecephems” (J Med Chem, 1995)
